According to paper PMC5820113 (Neuropharmacology, 2017):
Read-outs that look alike come from different tables or passages of the source.

Tests used:
METH self-administration [1] = settings: cited from earlier work
sigma-1 receptors = settings: ref Cao et al, 2016, cited from earlier work; for sigma-1/DAT binding ratio: ratio of binding affinities, Hiranita et al, 2017
[2] = tested on: cocaine self-administration; settings: cited from earlier work
METH self-administration [3] = test: Intravenous METH self-administration, short access; type: in vivo, rat; settings: for reduction of METH intake: ShA rats (Supplemental Figure S2)
Method in brief: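 Rats (225-275 g at start, reverse light cycle, free food/water) trained on i.v. METH, 10-15 sessions, then 10 FR1 sessions of 1 h (ShA) or 6 h (LgA) access. Test compound i.p. (vehicle up to 100 mg/kg), 30 min or 1 h pretreatment, then FR1 session; Latin-square, within-subjects. Mean ± SEM; ANOVA or paired t-test vs vehicle, Holm-Sidak.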

[4] = Phase I metabolic stability in rat liver microsomes; type: in vitro ADME
[5] = tested on: saccharin self-administration; test: Saccharin self-administration; type: in vivo, rat; settings: rats (Supplemental Figure S3)
locomotion [6] = test: Locomotion during saccharin self-administration; type: in vivo, rat; settings: rats (Supplemental Figure S3)
[7] = mouse, previously conducted; ref Supplemental Material; cited from earlier work
[8] = tested on: cocaine-induced locomotion; settings: ref Zhang et al, 2017; cited from earlier work
[9] = tested on: cocaine-induced reinstatement; settings: ref Zhang et al, 2017; cited from earlier work
brain stimulation reward = settings: cited from earlier work
[10] = tested on: sucrose self-administration; settings: rats; ref Zhang et al, 2017; cited from earlier work
locomotion [11] = settings: cited from earlier work
[12] = Plasma and brain levels after single i.p. dose in rats; type: in vivo; settings: rat
Method in brief: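 Rats given a single 10 mg/kg i.p. dose, freshly prepared in 10% DMSO and 10% Tween 80 diluted with sterile saline. At 30 and 120 min (n = 3 per time point), CO2 euthanasia. Heparinized cardiac-puncture blood was spun at once for plasma. Brain was dissected and flash-frozen at -80°C.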

[13] = biological target: dopamine transporter (DAT); settings: read-out: Ki, DAT affinity; ref Cao et al, 2016; Zhang et al, 2017; cited from earlier work
[14] = ref Cao et al, 2016; cited from earlier work
[15] = rats, ref Hiranita et al, 2014, 2017
[16] = all doses tested i.p. (JJC8-088 3, 10, 30 mg/kg; JJC8-089 1, 3, 10, 30 mg/kg)
[17] = 10 mg/kg i.p., 30 min post-administration
[18] = 10 mg/kg i.p., 2 h (120 min) post-administration
[19] = 100 mg/kg i.p., 1 h pretreatment, vs vehicle
[20] = 10-30 mg/kg, ref Zhang et al (2017)

Structure (SMILES) | sigma-1/DAT binding ratio (sigma-1 receptors) | METH intake, LgA rats entire 6 h session (METH self-administration [3]; 30 mg/kg i.p., vs vehicle) | reduction of METH intake (METH self-administration [3]) [%] | half-life [4] [min] | saccharin (sweetened water) self-administration [5] | locomotion (locomotion [6]) | brain level [12, 17] | brain level [12, 18] | Ki [13] [nM] | also measured
NC(=O)C[S+]([O-])C(c1ccccc1)c1ccccc1 (racemic) [(±)-modafinil] | – | – | – | – | – | – | – | – | – | METH self-administration (METH self-administration [1]; 300 mg/kg, very high dose, ref Reichel and See (2012)): significantly decreased
CCCCN1[C@@H]2CC[C@H]1CC(OC(c1ccc(F)cc1)c1ccc(F)cc1)C2 (stereo partly drawn) [JHW 007, reference compound] | 0.20-0.23 | – | – | – | – | – | – | – | – | METH self-administration (METH self-administration [1]; [15]): effectively block; cocaine self-administration [2, 15]: effectively block
Fc1ccc(C(SCCNCCCc2ccccc2)c2ccc(F)cc2)cc1 [JJC8-016, N-[2-([bis(4-fluorophenyl)methyl]thio)ethyl]-3-phenylpropan-1-amine] | – | significantly decreased | > 50 | 9 | significantly reduced | without causing significant locomotor effects | – | – | – | METH intake, LgA rats first hour (METH self-administration [3]; 30 mg/kg i.p., vs vehicle): significantly decreased; METH intake, ShA rats 1 h session (METH self-administration [3]; 30 mg/kg i.p., vs vehicle): significantly decreased; reduction of self-administration (METH self-administration [3]; LgA rats, 1 h time point (Supplemental Figure S2)): > 50%; brain penetration [7]: good brain penetration; affinity for sigma-1 receptors (sigma-1 receptors): high affinities; cocaine self-administration ([2]; ref Zhang et al, 2017): effectively inhibited; cocaine-induced locomotion [8]: effectively inhibited; cocaine-induced reinstatement [9]: effectively inhibited; intracranial self-stimulation (brain stimulation reward; ref Zhang et al, 2017): without affecting; sucrose self-administration [10]: reduce; locomotor activity (locomotion [11]; ref Zhang et al, 2017): without affecting
[O-][S+](CCN1CCN(CC(O)Cc2ccccc2)CC1)C(c1ccc(F)cc1)c1ccc(F)cc1 (stereo not drawn) [JJC8-088, 1-[4-(2-[(bis[4-fluorophenyl]methyl)sulfinyl]ethyl)piperazin-1-yl]-3-phenylpropan-2-ol] | > 100 | – | – | 39 | increased | increased | very little | nearly undetectable | 2.53 | METH intake, LgA rats entire 6 h session (METH self-administration [3]; all doses tested i.p. (3, 10, 30 mg/kg)): did not affect; METH intake, LgA rats first hour (METH self-administration [3]; [16]): did not significantly change; METH intake, ShA rats 1 h session (METH self-administration [3]; [16]): did not significantly change; levels in both brain and plasma ([12]; 10 mg/kg i.p., 30 min and 2 h): low levels; t1/2 in mouse liver microsomes [14]: 12.9 min; Ki (sigma-1 receptors; read-out: Ki, sigma1 receptors): 336 nM
CC(O)CN1CCN(CCSC(c2ccc(F)cc2)c2ccc(F)cc2)CC1 (stereo not drawn) [JJC8-089, 1-[4-(2-[(bis[4-fluorophenyl]methyl)thio]ethyl)piperazin-1-yl]propan-2-ol] | 0.24 | significantly decreased | > 50 | 14 | significantly reduced | without causing significant locomotor effects | 7.6 ± 0.3 nmol/g | 3.6 ± 0.7 nmol/g | 16.7 | METH intake, LgA rats first hour (METH self-administration [3]; [16]): only observed a group effect; METH intake, ShA rats 1 h session (METH self-administration [3]; [16]): only observed a group effect; Kp ([12]; brain/plasma, ip, 10 mg/kg): 8 to 9; affinity for sigma-1 receptors (sigma-1 receptors): high affinities
CC(O)CN1CCN(CC[S+]([O-])C(c2ccc(F)cc2)c2ccc(F)cc2)CC1 (stereo not drawn) [JJC8-091, 1-[4-(2-[(bis[4-fluorophenyl]methyl)sulfinyl]ethyl)piperazin-1-yl]propan-2-ol] | – | significant reduction | – | 126 | significantly reduced | without causing significant locomotor effects | 0.45 ± 0.18 nmol/g | 0.30 ± 0.015 nmol/g | 289 | METH intake, LgA rats entire 6 h session (METH self-administration [3]; 10 mg/kg i.p., vs vehicle): significant reduction; METH intake, LgA rats entire 6 h session (METH self-administration [3]; 56 mg/kg i.p., vs vehicle): significant reduction; METH intake, LgA rats first hour (METH self-administration [3]; 56 mg/kg i.p., vs vehicle): decreased; METH intake, ShA rats 1 h session (METH self-administration [3]; 56 mg/kg i.p., vs vehicle): decreased
NC(=O)C[S@@+]([O-])C(c1ccccc1)c1ccccc1 [R-MOD, [R]-2-[(diphenylmethyl)sulfinyl]acetamide, reference compound] | – | – | > 50 | 55 | did not alter | did not alter | – | – | – | METH intake, LgA rats first hour (METH self-administration [3]; [19]): significantly decreased; METH intake, ShA rats 1 h session (METH self-administration [3]; [19]): significantly decreased; METH intake, LgA rats entire 6 h session (METH self-administration [3]; 100 mg/kg i.p., vs vehicle (p = 0.058)): nonsignificant; brain stimulation reward (brain stimulation reward; [20]): enhanced; locomotion (locomotion [11]; [20]): increased
